Test results from ChEMBL document CHEMBL4130626, “α-Arylidene Diacylglycerol-Lactones (DAG-Lactones) as Selective Ras Guanine-Releasing Protein 3 (RasGRP3) Ligands” (J Med Chem, 2018).

Assays:
[1] = molecular target: Protein kinase C alpha type (Homo sapiens, UniProt P17252); assay: Displacement of [3H]PDBu from full length recombinant human PKCalpha expressed in baculovirus expression system after 5 mins by scintillation counting
In short: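 Competition of [3H]PDBu binding by polyethylene glycol precipitation, with 100 µg/ml phosphatidylserine and ≤0.003% Triton X-100, 5 min at 37 °C. Proteins: full-length purified human PKCα, PKCε; full-length RasGRP1; MBP-RasGRP3 from E. coli BL21(DE3) induced with 0.3 mM IPTG 6 h at room temperature. Ki mean ± SEM of ≥2 experiments, triplicate points.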

[2] = molecular target: T1, RAS guanyl-releasing protein 1 (Homo sapiens, UniProt O95267); assay: Activation of GFP-tagged RasGRP1 (unknown origin) expressed in HEK293 cells after 30 mins by immunoblot method; assay type: cell-based
T1 sequence (O95267 whole entry): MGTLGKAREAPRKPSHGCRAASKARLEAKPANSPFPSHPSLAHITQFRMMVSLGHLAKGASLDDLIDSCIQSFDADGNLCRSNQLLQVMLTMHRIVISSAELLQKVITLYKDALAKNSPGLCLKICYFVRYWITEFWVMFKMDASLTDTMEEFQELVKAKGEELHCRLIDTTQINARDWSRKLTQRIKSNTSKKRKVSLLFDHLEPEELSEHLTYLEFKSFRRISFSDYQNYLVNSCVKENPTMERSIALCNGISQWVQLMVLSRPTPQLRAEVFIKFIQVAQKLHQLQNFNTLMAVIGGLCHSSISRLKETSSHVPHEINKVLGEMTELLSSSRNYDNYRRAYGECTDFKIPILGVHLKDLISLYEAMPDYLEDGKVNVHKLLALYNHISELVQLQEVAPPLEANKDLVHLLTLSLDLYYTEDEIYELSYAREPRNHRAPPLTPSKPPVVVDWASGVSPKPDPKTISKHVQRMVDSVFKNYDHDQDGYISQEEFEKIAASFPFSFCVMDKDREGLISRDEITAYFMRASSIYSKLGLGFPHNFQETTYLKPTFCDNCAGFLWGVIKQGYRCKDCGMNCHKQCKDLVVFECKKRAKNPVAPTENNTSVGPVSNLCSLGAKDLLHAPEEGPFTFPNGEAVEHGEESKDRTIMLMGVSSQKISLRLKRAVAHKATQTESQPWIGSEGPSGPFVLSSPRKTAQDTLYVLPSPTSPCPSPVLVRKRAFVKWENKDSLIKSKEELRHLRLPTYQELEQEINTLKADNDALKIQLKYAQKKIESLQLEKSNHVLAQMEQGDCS
In short: (§1)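 Cells expressing GFP-RasGRP1/3 (HEK293 or LNCaP, 48 h after plating, transfected; expression checked by fluorescence 24-48 h later) or Ramos with endogenous RasGRP3 treated with half-log increasing concentrations (max 10 µM), 1000 nM PMA or DMSO, 37 °C, 30 min, 5% CO2. RasGTP by Raf1 RBD bead pulldown and anti-Pan-Ras immunoblot; pERK by western blot. Band intensities normalized to 1000 nM PMA; EC50 from n = 3.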

[3] = molecular target: T1, RAS guanyl-releasing protein 1; assay: Activation of GFP-tagged RasGRP1 (unknown origin) expressed in human LNCAP cells after 30 mins by immunoblot method; assay type: cell-based; in short: as §1
[4] = molecular target: T2, Protein kinase C delta type (Homo sapiens, UniProt Q05655); assay: Activation of PKCdelta (unknown origin) expressed in HEK293 cells harboring GFP-tagged RasGRP3 assessed as phosphorylation at ser299 residues after 30 mins by immunoblot method; assay type: cell-based
In short: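 Cells are GFP-RasGRP3-transfected HEK293, grown in EMEM + 10% FBS. Exposed 30 min at 37 °C, 5% CO2, to half-log concentrations up to 10 µM, 1000 nM PMA or DMSO. Lysed in RIPA with protease and phosphatase inhibitors. 50 µg protein run on 10% SDS-PAGE and blotted for phospho-PKCδ S299; anti-GFP used as loading control. Signal normalised to 1000 nM PMA. EC50 is the mean of n = 3.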

[5] = molecular target: T2, Protein kinase C delta type; assay: Activation of PKCdelta (unknown origin) expressed in human LNCAP cells harboring GFP-tagged RasGRP1 assessed as phosphorylation at ser299 residues after 30 mins by immunoblot method; assay type: cell-based
In short: (§2)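 PKCδ activation read as phospho-S299 on western blots of lysates (50 µg protein, 10% SDS-PAGE, milk blocking, anti-PKCδS299 overnight). Cells: GFP-RasGRP1/3-transfected HEK293 or LNCaP, or Ramos, treated 30 min at 37 °C with half-log doses (maximum 10 µM), 1000 nM PMA or DMSO. Scanned intensities normalized to 1000 nM PMA; EC50 mean ± SEM, n = 3; values above 10 µM extrapolated.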

[6] = molecular target: T2, Protein kinase C delta type; assay: Activation of PKCdelta (unknown origin) expressed in human LNCAP cells harboring GFP-tagged RasGRP3 assessed as phosphorylation at ser299 residues after 30 mins by immunoblot method; assay type: cell-based; in short: as §2
[7] = molecular target: T1, RAS guanyl-releasing protein 1; assay: Activation of GFP-tagged RasGRP1 (unknown origin) expressed in HEK293 cells assessed as ERK1/2 phosphorylation after 30 mins by immunoblot method; assay type: cell-based; in short: as §1
Homo sapiens [8] = species on record: Homo sapiens; assay: Selectivity ratio of EC50 for PKCdelta (unknown origin) expressed in HEK293 cells harboring GFP-tagged RasGRP3 to EC50 for GFP-tagged RasGRP3 (unknown origin) expressed in HEK293 cells; assay type: cell-based
In short: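 One EC50 comes from PKCδ S299 phosphorylation on immunoblot, the other from Ras-GTP pulled down on Raf1-RBD. Both signals normalised to 1000 nM PMA. EC50s above 10 µM are extrapolated.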

Homo sapiens [9] = species on record: Homo sapiens; assay: Selectivity ratio of EC50 for PKCdelta in human Ramos cells expressing RasGRP3 to EC50 for RasGRP3 in human Ramos cells; assay type: cell-based
Homo sapiens [10] = species on record: Homo sapiens; assay: Selectivity ratio of EC50 for PKCdelta (unknown origin) expressed in human LNCAP cells harboring GFP-tagged RasGRP1 to EC50 for GFP-tagged RasGRP1 (unknown origin) expressed in human LNCAP cells assessed as ERK1/2 phosphorylation; assay type: cell-based

T2 sequence (Q05655 whole entry): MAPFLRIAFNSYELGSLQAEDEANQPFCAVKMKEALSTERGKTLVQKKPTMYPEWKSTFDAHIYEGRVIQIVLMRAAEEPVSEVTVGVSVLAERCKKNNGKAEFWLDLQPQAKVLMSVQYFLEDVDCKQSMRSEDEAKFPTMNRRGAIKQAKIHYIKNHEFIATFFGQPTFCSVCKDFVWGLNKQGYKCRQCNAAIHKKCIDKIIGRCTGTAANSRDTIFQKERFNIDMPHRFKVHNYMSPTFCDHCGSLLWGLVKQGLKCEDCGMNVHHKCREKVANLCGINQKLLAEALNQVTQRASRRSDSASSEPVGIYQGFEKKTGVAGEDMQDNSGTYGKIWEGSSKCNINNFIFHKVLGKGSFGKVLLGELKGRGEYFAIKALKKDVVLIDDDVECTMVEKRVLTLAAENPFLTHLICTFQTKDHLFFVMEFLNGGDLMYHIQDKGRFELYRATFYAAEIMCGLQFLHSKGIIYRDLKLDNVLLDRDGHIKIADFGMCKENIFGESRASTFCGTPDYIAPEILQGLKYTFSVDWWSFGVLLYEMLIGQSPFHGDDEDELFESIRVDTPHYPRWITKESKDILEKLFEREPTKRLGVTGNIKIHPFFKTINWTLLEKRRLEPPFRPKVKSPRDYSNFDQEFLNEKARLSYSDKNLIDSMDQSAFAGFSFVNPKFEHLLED

- Ki [1]: 0.127 µM
- EC50 [2]: 0.86 µM
- EC50 [3]: 0.97 µM
- EC50 [4]: 16.9 µM
- EC50 [5]: 8.03 µM
- EC50 [6]: 8.28 µM
- EC50 [7]: 4.88 µM
Structure (SMILES): Cn1cc(/C=C2\CC(CO)(COC(=O)C(C)(C)C)OC2=O)c2ccccc21 (stereo not given)
- Ratio EC50 (Homo sapiens [8]): 9.2
- Ratio EC50 (Homo sapiens [9]): 28.6
- Ratio EC50 (Homo sapiens [10]): 2.2
